Test results published in ChEMBL document CHEMBL1139875, “Discovery of 4-aminobutyric acid derivatives possessing anticonvulsant and antinociceptive activities: a hybrid pharmacophore approach” (2007).
The source made the active and inactive calls. The calls are words filed in the database; no cut-off is given here.

Assays:
Mus musculus [1] = experiment: Anticonvulsant activity in Swiss Albino mouse at 300 mg/kg, ip after 4 hrs by MES test; format: functional, organism-based; set-up: dose 300 mg/kg
Method in brief: (§1)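 Mice (Swiss, 20-25 g) given i.p. doses of 30, 100 and 300 mg/kg under ADD program protocols, three per group, examined at 0.5 and 4 h in MES, scPTZ, scSTY or scPIC seizure tests. Value is the minimum dose protecting half or more of the mice.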

Mus musculus [2] = experiment: Anticonvulsant activity in Swiss Albino mouse at 300 mg/kg, ip after 0.5 hr by scPTZ test; format: functional, organism-based; set-up: dose 300 mg/kg; method in brief: as §1
Mus musculus [3] = experiment: Analgesic activity in Swiss Albino mouse assessed as number of acetic acid-induced writhing per 30 min after 100 mg/kg, ip; format: functional; settings: route intraperitoneal
Method in brief: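 Mice in groups of six dosed i.p. at 100 mg/kg, controls receiving 30% v/v PEG 400 in water. Writhing induced by i.p. 0.1 mL of 3% v/v acetic acid 1 h after drug. Writhes (abdominal stretch with at least one hind limb extended) counted over 30 min; % inhibition calculated. Mean ± SEM, Student's t test.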

Rattus norvegicus [4] = experiment: Effect on spontaneous pain in Sprague-Dawley rat CCI model assessed as duration of paw withdrawal at 100 mg/kg, ip after 0.5 hr; format: functional; settings: route intraperitoneal
Method in brief: (§2)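 CCI rats (n = 4) dosed 100 mg/kg i.p. (vehicle 30% v/v PEG 400 in water). After 10 min acclimatization in a cage 5 cm above ground, cumulative time the ipsilateral paw was held off the floor over 5 min recorded, excluding locomotion lifts. Mean ± SEM; ANOVA/Bonferroni versus predrug.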

Rattus norvegicus [5] = experiment: Effect on spontaneous pain in Sprague-Dawley rat CCI model assessed as duration of paw withdrawal at 100 mg/kg, ip after 1 hr; format: functional; settings: route intraperitoneal; method in brief: as §2
Rattus norvegicus [6] = experiment: Effect on spontaneous pain in Sprague-Dawley rat CCI model assessed as duration of paw withdrawal at 100 mg/kg, ip after 1.5 hrs; format: functional; settings: route intraperitoneal
Method in brief: (§3)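 Unilateral CCI of sciatic nerve (Bennett and Xie) in Sprague-Dawley rats under i.p. pentobarbital sodium (65 mg/kg). Spontaneous pain is scored over 5 min after 10 min acclimatization, as cumulative time the ipsilateral paw is held off the floor. Paw lifts from locomotion or repositioning are excluded. Drug is given at 100 mg/kg i.p. with 30% v/v PEG 400 vehicle. Mean ± SEM, n = 4, compared with predrug by ANOVA/Bonferroni.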

Rattus norvegicus [7] = experiment: Effect on spontaneous pain in Sprague-Dawley rat CCI model assessed as duration of paw withdrawal at 100 mg/kg, ip after 2 hrs; format: functional; settings: route intraperitoneal; method in brief: as §3
Rattus norvegicus [8] = experiment: Anti-dynamic allodynia effect in Sprague-Dawley rat SNL model assessed as latency to paw withdrawal 100 mg/kg, ip after 1.5 hrs; format: functional; settings: route intraperitoneal
Method in brief: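 Left L5 spinal nerve ligation rats, tested preoperatively and 9 days postoperatively, then given 100 mg/kg i.p. (vehicle 30% v/v PEG 400 in water). After 10 min acclimatization, plantar surface of affected paw stroked mildly with a cotton-bud; paw lift response recorded. n = 4; retested 0.5-2.5 h post-dose.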

Rattus norvegicus [9] = experiment: Effect on spontaneous pain in Sprague-Dawley rat CCI model assessed as duration of paw withdrawal at 100 mg/kg, ip after 2.5 hrs; format: functional; settings: route intraperitoneal; method in brief: as §3
Rattus norvegicus [10] = experiment: Antihyperalgesic effects in Sprague-Dawley rat CCI model assessed as duration of paw withdrawal at 100 mg/kg, ip after 0.5 hr; format: functional; settings: route intraperitoneal
Rattus norvegicus [11] = experiment: Antihyperalgesic effects in Sprague-Dawley rat CCI model assessed as duration of paw withdrawal at 100 mg/kg, ip after 1 hr; format: functional; settings: route intraperitoneal
Rattus norvegicus [12] = experiment: Antihyperalgesic effects in Sprague-Dawley rat CCI model assessed as duration of paw withdrawal at 100 mg/kg, ip after 1.5 hrs; format: functional; settings: route intraperitoneal
Rattus norvegicus [13] = experiment: Antihyperalgesic effects in Sprague-Dawley rat CCI model assessed as duration of paw withdrawal at 100 mg/kg, ip after 2 hrs; format: functional; settings: route intraperitoneal
Rattus norvegicus [14] = experiment: Antihyperalgesic effects in Sprague-Dawley rat CCI model assessed as duration of paw withdrawal at 100 mg/kg, ip after 2.5 hrs; format: functional; settings: route intraperitoneal
Rattus norvegicus [15] = experiment: Antihyperalgesic effects in Sprague-Dawley rat SNL model assessed as duration of paw withdrawal at 100 mg/kg, ip after 0.5 hr, ip; format: functional; settings: route intraperitoneal
Method in brief: (§4)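 L5 SNL rats (n = 4), dosed 100 mg/kg i.p. (vehicle 30% v/v PEG 400 in water). Pin-prick to midplantar ipsilateral left hindpaw; withdrawal duration, mean of three responses; ≥2 s defined abnormal. Mean ± SEM; one-way ANOVA with Bonferroni versus predrug.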

Rattus norvegicus [16] = experiment: Antihyperalgesic effects in Sprague-Dawley rat SNL model assessed as duration of paw withdrawal at 100 mg/kg, ip after 1 hr, ip; format: functional; settings: route intraperitoneal; method in brief: as §4
Rattus norvegicus [17] = experiment: Antihyperalgesic effects in Sprague-Dawley rat SNL model assessed as duration of paw withdrawal at 100 mg/kg, ip after 1.5 hrs, ip; format: functional; settings: route intraperitoneal; method in brief: as §4
Rattus norvegicus [18] = experiment: Antihyperalgesic effects in Sprague-Dawley rat SNL model assessed as duration of paw withdrawal at 100 mg/kg, ip after 2.5 hrs, ip; format: functional; settings: route intraperitoneal; method in brief: as §4
Rattus norvegicus [19] = organism: Rattus norvegicus; experiment: Anti-dynamic allodynic effect in Sprague-Dawley rat CCI model assessed as latency to paw withdrawal after 0.5 hr; format: functional
Method in brief: (§5)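 Rats with sciatic nerve chronic constriction injury (pentobarbital 65 mg/kg i.p. anaesthesia), baseline and day 9 testing, then drug per randomization table. After 10 min acclimatization, affected plantar surface stroked mildly with a cotton-bud; paw lift recorded. n = 4; retested 0.5-2.5 h post-dose.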

Rattus norvegicus [20] = organism: Rattus norvegicus; experiment: Anti-dynamic allodynic effect in Sprague-Dawley rat CCI model assessed as latency to paw withdrawal after 1 hr; format: functional; method in brief: as §5
Rattus norvegicus [21] = organism: Rattus norvegicus; experiment: Anti-dynamic allodynic effect in Sprague-Dawley rat CCI model assessed as latency to paw withdrawal after 1.5 hr; format: functional; method in brief: as §5
Rattus norvegicus [22] = organism: Rattus norvegicus; experiment: Anti-dynamic allodynic effect in Sprague-Dawley rat CCI model assessed as latency to paw withdrawal after 2 hr; format: functional; method in brief: as §5
Rattus norvegicus [23] = organism: Rattus norvegicus; experiment: Anti-dynamic allodynic effect in Sprague-Dawley rat CCI model assessed as latency to paw withdrawal after 2.5 hr; format: functional; method in brief: as §5
Rattus norvegicus [24] = experiment: Anti-cold allodynia effect in Sprague-Dawley rat CCI model assessed as duration of paw withdrawal at 100 mg/kg, ip after 0.5 hr; format: functional; settings: route intraperitoneal
Method in brief: (§6)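 CCI by sciatic nerve ligation under pentobarbital (65 mg/kg i.p.). Rats tested at baseline and 9 days post-surgery; those with allodynia dosed i.p. 100 mg/kg, vehicle 30% v/v PEG 400 in water. Acetone (100-200 µL) misted on midplantar affected paw; withdrawal duration recorded, three samples averaged, at least 3 min apart; n = 4.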

Rattus norvegicus [25] = experiment: Anti-cold allodynia effect in Sprague-Dawley rat CCI model assessed as duration of paw withdrawal 100 mg/kg, ip after 1 hr; format: functional; settings: route intraperitoneal; method in brief: as §6
Rattus norvegicus [26] = experiment: Effect on spontaneous pain in Sprague-Dawley rat SNL model assessed as duration of paw withdrawal at 100 mg/kg, ip after 1 hr; format: functional; settings: route intraperitoneal
Method in brief: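 Rats underwent left L5 spinal nerve ligation (Kim and Chung) under i.p. pentobarbital (65 mg/kg). Spontaneous pain is recorded for 5 min after 10 min acclimatization, as cumulative duration the ipsilateral paw is lifted, excluding locomotor lifts. Dosing is 100 mg/kg i.p. in 30% v/v PEG 400/water, with testing at 0.5–2.5 h. Four rats, mean ± SEM versus predrug, one-way ANOVA with Bonferroni.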

SMILES | Activity (Rattus norvegicus [4]) | Activity (Rattus norvegicus [5]) | Activity (Rattus norvegicus [6]) | Activity (Rattus norvegicus [7]) | Activity (Rattus norvegicus [8]) | Activity (Rattus norvegicus [9]) | Activity (Rattus norvegicus [10]) | Activity (Rattus norvegicus [11]) | Activity (Rattus norvegicus [12]) | Activity (Rattus norvegicus [13]) | Activity (Rattus norvegicus [14]) | Activity (Rattus norvegicus [15]) | Activity (Rattus norvegicus [16]) | Activity (Rattus norvegicus [17]) | Activity (Rattus norvegicus [18]) | Activity (Rattus norvegicus [19]) | Activity (Rattus norvegicus [20]) | Activity (Rattus norvegicus [21]) | Activity (Rattus norvegicus [22]) | Activity (Rattus norvegicus [23]) | also measured
O=C(O)CCCNC(=O)N/N=C/c1ccccc1O | 10.5 s | 19.3 s | 23.7 s | 11.2 s | 11.5 s | 7.3 s | 7.5 s | 7.7 s | 4.4 s | 4.1 s | 7.3 s | 17.6 s | 17.3 s | 10.6 s | 17.3 s | 13.6 s | 13.5 s | 11.1 s | 14.6 s | 13.1 s | Activity (Mus musculus [1]): inactive; Activity (Mus musculus [2]): inactive; Activity (Mus musculus [3]): 19; Activity (Rattus norvegicus [24]): 31.3 s; Activity (Rattus norvegicus [25]): 15.8 s
O=C(O)CCCNC(=O)N/N=C1\C(=O)Nc2ccccc21 | 38.6 s | 34.9 s | 21.6 s | 20.6 s |  | 20.2 s | 10.8 s | 4.9 s | 8.8 s | 5 s | 27.8 s | 4.7 s | 9.6 s | 45.7 s | 18.7 s | 14.5 s | 12.4 s | 15.5 s | 8.4 s | 0.8 s | Activity (Mus musculus [1]): Active; Activity (Mus musculus [2]): Active; Activity (Mus musculus [3]): 47.3; Activity (Rattus norvegicus [26]): 0.9 s
NC(=O)N1c2ccccc2C=Cc2ccccc21 [CARBAMAZEPINE] | 24.6 s | 17.8 s | 32.8 s | 67.4 s | 2.9 s | 76.9 s | 13.3 s | 15.7 s | 22.9 s | 21.7 s | 24 s | 11.1 s | 5.2 s | 6.6 s | 5.8 s | 2.7 s | 3.7 s | 4.9 s | 3.4 s | 3.8 s | Activity (Rattus norvegicus [26]): 7.9 s; Activity (Rattus norvegicus [24]): 12.8 s; Activity (Rattus norvegicus [25]): 10.6 s
NCC1(CC(=O)O)CCCCC1 [GABAPENTIN] | 62.2 s | 15.5 s | 13.1 s | 11 s | 6 s | 18.1 s | 36.8 s | 12.3 s | 10.7 s | 9.2 s | 8.4 s | 20.1 s | 10.2 s | 10 s | 8.8 s | 1.6 s | 4.6 s | 5.5 s | 5.9 s | 6.6 s | Activity (Rattus norvegicus [26]): 12.9 s; Activity (Rattus norvegicus [24]): 26.8 s; Activity (Rattus norvegicus [25]): 10 s
Nc1nnc(-c2cccc(Cl)c2Cl)c(N)n1 [LAMOTRIGINE] | 69.2 s | 79 s | 76.9 s | 71.2 s | 1.9 s | 67.8 s | 36.2 s | 36.7 s | 35.7 s | 33.7 s | 29.8 s | 22.5 s | 8.2 s | 10.1 s | 17.3 s | 5.7 s | 1.3 s | 0.9 s | 0.9 s | 1 s | Activity (Rattus norvegicus [26]): 13.3 s; Activity (Rattus norvegicus [24]): 53.7 s; Activity (Rattus norvegicus [25]): 33.6 s
